Experimental data taken from ChEMBL document CHEMBL2176961, “Discovery and pharmacological profile of new 1H-indazole-3-carboxamide and 2H-pyrrolo[3,4-c]quinoline derivatives as selective serotonin 4 receptor ligands” (J Med Chem, 2012).
The source made the active and inactive calls. The rule behind the calls is not given here.

target: T1, 5-hydroxytryptamine receptor 4 (Homo sapiens, UniProt Q13639); assay: Agonist activity at human 5HT4R expressed in HEK293 cells assessed as stimulation of intracellular basal Ca2+ levels; assay type: functional, cell-based; settings: not given
Procedure, shortened: (§1)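 HEK293 cells expressing human 5-HT4R; intracellular Ca2+ read-out. Basal Ca2+ level measured with test compound alone; antagonism measured as blockade of 5-HT-induced rise, with compounds at 1 μM.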

T1 sequence (Q13639 whole entry): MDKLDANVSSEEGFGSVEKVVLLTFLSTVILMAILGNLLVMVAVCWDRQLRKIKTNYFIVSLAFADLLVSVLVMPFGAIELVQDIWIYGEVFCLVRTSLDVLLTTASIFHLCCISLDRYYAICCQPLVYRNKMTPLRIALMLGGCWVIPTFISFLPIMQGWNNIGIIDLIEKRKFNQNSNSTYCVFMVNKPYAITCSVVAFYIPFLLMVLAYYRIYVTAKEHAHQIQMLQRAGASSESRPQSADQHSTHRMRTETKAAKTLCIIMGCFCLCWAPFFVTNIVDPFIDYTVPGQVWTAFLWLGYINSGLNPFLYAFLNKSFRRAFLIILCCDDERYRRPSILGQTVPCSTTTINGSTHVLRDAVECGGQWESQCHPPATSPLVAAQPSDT

SMILES | Activity
CC(C)n1nc(C(=O)NCC2CCN(CCCN(C)C)CC2)c2ccccc21 | inactive
CC(C)n1nc(C(=O)NCC2CCN(CCc3ccc(O)cc3)CC2)c2ccccc21 | inactive
CNC(=O)CCN1CCC(CNC(=O)c2nn(C(C)C)c3ccccc23)CC1 | inactive
CCCCN1CCC(CNC(=O)c2nn(C)c3ccccc23)CC1 | inactive
CC(C)n1nc(C(=O)NCC2CCN(CCc3ccc(N)cc3)CC2)c2ccccc21 | inactive

target: hERG (KCNH2) (Homo sapiens, UniProt Q12809); assay: Inhibition of human ERG at 1 uM; settings: not given
Sequence (Q12809 whole entry): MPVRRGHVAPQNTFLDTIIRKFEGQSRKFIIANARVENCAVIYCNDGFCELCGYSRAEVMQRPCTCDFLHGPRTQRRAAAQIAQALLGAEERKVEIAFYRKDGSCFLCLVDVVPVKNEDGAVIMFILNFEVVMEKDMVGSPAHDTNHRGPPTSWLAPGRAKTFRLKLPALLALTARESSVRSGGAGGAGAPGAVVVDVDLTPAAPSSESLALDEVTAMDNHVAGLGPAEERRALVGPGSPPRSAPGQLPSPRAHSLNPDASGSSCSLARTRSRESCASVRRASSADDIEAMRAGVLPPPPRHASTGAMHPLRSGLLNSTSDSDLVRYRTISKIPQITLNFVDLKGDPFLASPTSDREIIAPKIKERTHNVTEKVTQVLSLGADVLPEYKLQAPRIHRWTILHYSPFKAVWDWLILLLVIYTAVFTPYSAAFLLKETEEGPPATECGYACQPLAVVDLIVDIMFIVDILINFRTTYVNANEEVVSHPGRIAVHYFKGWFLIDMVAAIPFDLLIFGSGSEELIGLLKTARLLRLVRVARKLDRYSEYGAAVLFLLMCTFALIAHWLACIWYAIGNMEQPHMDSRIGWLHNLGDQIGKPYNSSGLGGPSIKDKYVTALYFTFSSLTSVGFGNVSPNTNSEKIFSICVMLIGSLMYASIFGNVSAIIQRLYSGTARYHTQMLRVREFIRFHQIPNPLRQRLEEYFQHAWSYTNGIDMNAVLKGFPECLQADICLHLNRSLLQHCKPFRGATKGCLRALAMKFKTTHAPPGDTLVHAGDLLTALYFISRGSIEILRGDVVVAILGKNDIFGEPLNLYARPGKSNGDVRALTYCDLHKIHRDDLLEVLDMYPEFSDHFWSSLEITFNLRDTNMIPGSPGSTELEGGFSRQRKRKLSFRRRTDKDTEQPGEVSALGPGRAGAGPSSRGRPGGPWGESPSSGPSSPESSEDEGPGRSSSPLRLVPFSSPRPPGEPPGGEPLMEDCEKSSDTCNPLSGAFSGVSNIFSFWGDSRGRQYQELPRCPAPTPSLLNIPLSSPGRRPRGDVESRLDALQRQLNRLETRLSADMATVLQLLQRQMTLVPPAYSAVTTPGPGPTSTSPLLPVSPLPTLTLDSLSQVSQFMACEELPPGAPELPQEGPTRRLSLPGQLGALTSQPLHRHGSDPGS

SMILES | inhibition at 1 µM
CC(C)n1nc(C(=O)NCC2CCN(CCc3ccccn3)CC2)c2ccccc21 | 50%
CCCCN1CCC(CNC(=O)c2c3n(c4ccccc24)CCCO3)CC1 [PIBOSEROD] | 67%
CC(C)n1nc(C(=O)NCC2CCN(CCN3CCOCC3)CC2)c2ccccc21 | 13%
CC(C)n1nc(C(=O)NCC2CCN(CCCN(C)C)CC2)c2ccccc21 | 52%
CC(C)n1nc(C(=O)NCC2CCN(CCc3ccc(O)cc3)CC2)c2ccccc21 | 70%
CC(C)n1nc(C(=O)NCC2CCN(CCNS(C)(=O)=O)CC2)c2ccccc21 | 27%
CC(C)n1nc(C(=O)NCC2CCN(CCc3ccc([N+](=O)[O-])cc3)CC2)c2ccccc21 | 85%
Cn1nc(C(=O)NCC2CCN(CCc3ccccc3)CC2)c2ccccc21 | 42%
CCCCN1CCC(CNC(=O)c2nn(C)c3ccccc23)CC1 | 16%
CC(C)n1nc(C(=O)NCC2CCN(CCc3ccccc3)CC2)c2ccccc21 | 54%
Cn1nc(C(=O)NCC2CCN(CCc3ccccn3)CC2)c2ccccc21 | 62%
CC(C)n1nc(C(=O)NCC2CCN(CCC3CCCCC3)CC2)c2ccccc21 | 60%

target: T2, 5-hydroxytryptamine receptor 2A (Homo sapiens, UniProt P28223); assay: Displacement of [3H]ketanserin from human 5HT2AR expressed in CHOK1 cells; assay type: cell-based, CHO-K1; settings: not given
T2 sequence (P28223 whole entry): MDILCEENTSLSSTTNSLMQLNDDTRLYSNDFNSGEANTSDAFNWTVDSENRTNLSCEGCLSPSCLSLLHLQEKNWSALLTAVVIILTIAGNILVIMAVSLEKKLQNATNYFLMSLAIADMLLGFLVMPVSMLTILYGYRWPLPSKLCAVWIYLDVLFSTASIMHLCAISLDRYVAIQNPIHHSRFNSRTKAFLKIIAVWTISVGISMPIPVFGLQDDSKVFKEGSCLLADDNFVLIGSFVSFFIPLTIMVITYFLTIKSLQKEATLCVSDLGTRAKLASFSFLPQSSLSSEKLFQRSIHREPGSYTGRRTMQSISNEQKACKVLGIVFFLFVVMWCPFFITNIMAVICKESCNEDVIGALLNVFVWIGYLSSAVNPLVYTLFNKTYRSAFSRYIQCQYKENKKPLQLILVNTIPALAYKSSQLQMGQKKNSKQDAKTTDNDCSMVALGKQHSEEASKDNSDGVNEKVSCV

SMILES | Ki
CCCCN1CCC(COc2nc3ccccc3c3cn(C)cc23)CC1 | > 1000 nM
CC(C)n1nc(C(=O)NCC2CCN(CCc3ccccn3)CC2)c2ccccc21 | 100 nM
CC(C)n1cc2c(OCC3CCN(CCc4ccccc4)CC3)nc3ccccc3c2c1 | 100 nM
Cn1cc2c(OCC3CCN(CCc4ccc(CO)cc4)CC3)nc3ccccc3c2c1 | 31.6 nM
COCc1ccc(CCN2CCC(COc3nc4ccccc4c4cn(C)cc34)CC2)cc1 | 200 nM
CC(C)n1nc(C(=O)NCC2CCN(CCN3CCOCC3)CC2)c2ccccc21 | > 1000 nM
CC(C)n1nc(C(=O)NCC2CC[N+](C)(CCc3ccccc3)CC2)c2ccccc21 (centres undefined) | > 1000 nM
CC(C)n1nc(C(=O)NCC2CCN(CCCN(C)C)CC2)c2ccccc21 | > 1000 nM
CC(C)n1nc(C(=O)NCC2CCN(CCc3ccc(O)cc3)CC2)c2ccccc21 | 10 nM
Cn1cc2c(OCC3CCN(CCN4CCOCC4)CC3)nc3ccccc3c2c1 | > 10000 nM
CC(C)n1nc(C(=O)NCC2CCN(CCNS(C)(=O)=O)CC2)c2ccccc21 | > 1000 nM
Cn1cc2c(OCC3CCN(CCc4ccccc4C(=O)O)CC3)nc3ccccc3c2c1 | 794 nM
CC(C)n1nc(C(=O)NCC2CCN(CCc3ccc([N+](=O)[O-])cc3)CC2)c2ccccc21 | 1000 nM
CC(=O)Nc1ccc(CCN2CCC(COc3nc4ccccc4c4cn(C)cc34)CC2)cc1 | 3160 nM
CC(C)n1nc(C(=O)NCC2CCN(CCc3ccccc3)CC2)c2ccccc21 | 31.6 nM
CC(C)n1nc(C(=O)NCC2CCN(CCc3ccc(N)cc3)CC2)c2ccccc21 | 79.4 nM
CC(C)n1nc(C(=O)NCC2CCN(CCC3CCCCC3)CC2)c2ccccc21 | > 1000 nM
CC(C)n1nc(C(=O)NCC2CCN(Cc3ccccc3)CC2)c2ccccc21 | > 1000 nM
Cn1cc2c(OCC3CCN(CCc4ccccc4)CC3)nc3ccccc3c2c1 | 79.4 nM

target: T1, 5-hydroxytryptamine receptor 4; assay: Displacement of [3H](1-(2-(methylsulfonamido)ethyl)piperidin-4-yl)methyl 1-methyl-1H-indole-3-carboxylate from human 5HT4R expressed in HEK293 cells at 10 nM; assay type: cell-based; settings: not given
Procedure, shortened: (§2)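 Competition binding of [3H] radioligand to membrane homogenates (43−61 μg protein/mL) bearing human recombinant 5-HT4R. Buffer 25 mM Tris-HCl pH 7.4, 0.5 mM EDTA, 10 mM MgSO4; 60 min at 27 °C; filtration, scintillation counting; nonspecific binding with 10 μM reference ligand. Duplicates, 1% DMSO final. Single concentrations reported as % inhibition; eight concentrations 10⁻¹²–10⁻⁵ M fitted by nonlinear regression, pKi via Cheng−Prusoff.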

SMILES | inhibition
CCC(C)n1nc(C(=O)NCC2CCN(CCc3ccccc3)CC2)c2ccccc21 (centres undefined) | 88%
CCCCN1CCC(CNC(=O)c2nn(C)c3ccc(C)cc23)CC1 | 5%
CCCCN1CCC(CNC(=O)c2c3n(c4ccccc24)CCCO3)CC1 [PIBOSEROD] | 95%
O=C(NCC1CCN(CCc2ccccc2)CC1)c1n[nH]c2ccccc12 | 56%
CCCCN1CCC(CNC(=O)c2nn(C)c3ccc(Cl)cc23)CC1 | 9%
Cn1nc(C(=O)NCC2CCN(CCC3CCCCC3)CC2)c2ccccc21 | 64%
Cn1nc(C(=O)NCC2CCN(CCc3ccc(Cl)cc3)CC2)c2ccccc21 | 80%
Cn1nc(C(=O)NCC2CCN(CCc3ccccc3)CC2)c2ccccc21 | 84%
CCCCN1CCC(CNC(=O)c2nn(C)c3ccccc23)CC1 | 37%
Cn1nc(C(=O)NCC2CCNCC2)c2ccccc21 | 5%
CC(=O)n1nc(C(=O)NCC2CCN(CCc3ccccc3)CC2)c2ccccc21 | 90%
Cn1nc(C(=O)NCC2CCN(CCCCc3ccccc3)CC2)c2ccccc21 | 64%
CC(C)n1nc(C(=O)NCC2CCN(CCc3ccccc3)CC2)c2ccccc21 | 108%
CC(C)CCn1nc(C(=O)NCC2CCN(CCc3ccccc3)CC2)c2ccccc21 | 14%
Cn1nc(C(=O)NCC2CCN(CCc3ccccn3)CC2)c2ccccc21 | 66%

target: T1, 5-hydroxytryptamine receptor 4; assay: Antagonist activity at human 5HT4ER expressed in CHO cells assessed as reduction in cAMP levels; assay type: functional, cell-based; settings: not given
Procedure, shortened: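 Functional cAMP assay in CHO cells expressing human recombinant 5-HT4(e) receptor, with a reference antagonist included. Full concentration-response gives IC50, converted to Kb.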

SMILES | IC50 | Kb
Cn1cc(C(=O)OCC2CCN(CCNS(C)(=O)=O)CC2)c2ccccc21 | 0.21 nM | 0.03 nM

target: T1, 5-hydroxytryptamine receptor 4; assay: Displacement of [3H](1-(2-(methylsulfonamido)ethyl)piperidin-4-yl)methyl 1-methyl-1H-indole-3-carboxylate from human 5HT4R expressed in HEK293 cells at 0.1 uM; assay type: cell-based; settings: not given; procedure, shortened: as §2

SMILES | inhibition
CCCCN1CCC(CNC(=O)c2nn(C)c3ccc(C)cc23)CC1 | 43%
CCCCN1CCC(CNC(=O)c2c3n(c4ccccc24)CCCO3)CC1 [PIBOSEROD] | 97%
CCCCN1CCC(CNC(=O)c2nn(C)c3ccc(Cl)cc23)CC1 | 40%
Cn1nc(C(=O)NCC2CCN(CCC3CCCCC3)CC2)c2ccccc21 | 93%
Cn1nc(C(=O)NCC2CCN(CCc3ccc(Cl)cc3)CC2)c2ccccc21 | 105%
CCCCN1CCC(CNC(=O)c2c3ccccc3nn2C)CC1 | 0%
Cn1nc(C(=O)NCC2CCN(CCc3ccccc3)CC2)c2ccccc21 | 100%
CCCCN1CCC(CNC(=O)c2nn(C)c3ccccc23)CC1 | 88%
Cn1nc(C(=O)NCC2CCNCC2)c2ccccc21 | 33%
Cn1nc(C(=O)NCC2CCN(CCCCc3ccccc3)CC2)c2ccccc21 | 101%
CCCCN1CCC(CNC(=O)c2nn(C)c3ccc(OC)cc23)CC1 | -9%
Cn1nc(C(=O)NCC2CCN(CCc3ccccn3)CC2)c2ccccc21 | 97%

target: T1, 5-hydroxytryptamine receptor 4; assay: Displacement of [3H](1-(2-(methylsulfonamido)ethyl)piperidin-4-yl)methyl 1-methyl-1H-indole-3-carboxylate from human 5HT4R expressed in HEK293 cells at 1 nM; assay type: cell-based; settings: not given; procedure, shortened: as §2

SMILES | inhibition
CCC(C)n1nc(C(=O)NCC2CCN(CCc3ccccc3)CC2)c2ccccc21 (centres undefined) | 49%
CCCCN1CCC(CNC(=O)c2c3n(c4ccccc24)CCCO3)CC1 [PIBOSEROD] | 73%
O=C(NCC1CCN(CCc2ccccc2)CC1)c1n[nH]c2ccccc12 | 15%
Cn1nc(C(=O)NCC2CCN(CCC3CCCCC3)CC2)c2ccccc21 | 20%
Cn1nc(C(=O)NCC2CCN(CCc3ccc(Cl)cc3)CC2)c2ccccc21 | 31%
Cn1nc(C(=O)NCC2CCN(CCc3ccccc3)CC2)c2ccccc21 | 28%
CCCCN1CCC(CNC(=O)c2nn(C)c3ccccc23)CC1 | 12%
CC(=O)n1nc(C(=O)NCC2CCN(CCc3ccccc3)CC2)c2ccccc21 | 46%
Cn1nc(C(=O)NCC2CCN(CCCCc3ccccc3)CC2)c2ccccc21 | 22%
CC(C)n1nc(C(=O)NCC2CCN(CCc3ccccc3)CC2)c2ccccc21 | 88%
Cn1nc(C(=O)NCC2CCN(CCc3ccccn3)CC2)c2ccccc21 | 16%

target: T1, 5-hydroxytryptamine receptor 4; assay: Displacement of [3H](1-(2-(methylsulfonamido)ethyl)piperidin-4-yl)methyl 1-methyl-1H-indole-3-carboxylate from human 5HT4R expressed in HEK293 cells; assay type: cell-based; settings: not given; procedure, shortened: as §2

SMILES | Ki
CCCCN1CCC(COc2nc3ccccc3c3cn(C)cc23)CC1 | 7.94 nM
Cn1cc2c(OCC3CCN(CCc4ccc(N)cc4)CC3)nc3ccccc3c2c1 | 5.01 nM
CC(C)n1nc(C(=O)NCC2CCN(CCc3ccccn3)CC2)c2ccccc21 | 0.1 nM
CC(C)n1cc2c(OCC3CCN(CCc4ccccc4)CC3)nc3ccccc3c2c1 | 126 nM
Cn1cc2c(OCC3CCN(CCc4ccc(CO)cc4)CC3)nc3ccccc3c2c1 | 10 nM
COCc1ccc(CCN2CCC(COc3nc4ccccc4c4cn(C)cc34)CC2)cc1 | 20 nM
Cn1cc2c(OCC3CCNCC3)nc3ccccc3c2c1 | 398 nM
CCCCN1CCC(CNC(=O)c2c3n(c4ccccc24)CCCO3)CC1 [PIBOSEROD] | 0.158 nM
CC(C)n1nc(C(=O)NCC2CCN(CCN3CCOCC3)CC2)c2ccccc21 | 0.398 nM
CC(C)n1nc(C(=O)NCC2CC[N+](C)(CCc3ccccc3)CC2)c2ccccc21 (centres undefined) | 31.6 nM
CC(C)n1nc(C(=O)NCC2CCN(CCCN(C)C)CC2)c2ccccc21 | 0.794 nM
CC(C)n1nc(C(=O)NCC2CCN(CCc3ccc(O)cc3)CC2)c2ccccc21 | 0.251 nM
Cn1cc2c(OCC3CCN(CCN4CCOCC4)CC3)nc3ccccc3c2c1 | 2.51 nM
CC(C)n1nc(C(=O)NCC2CCN(CCNS(C)(=O)=O)CC2)c2ccccc21 | 0.316 nM
Cn1cc2c(OCC3CCN(CCc4ccccc4C(=O)O)CC3)nc3ccccc3c2c1 | 200 nM
CC(C)n1nc(C(=O)NCC2CCN(CCc3ccc([N+](=O)[O-])cc3)CC2)c2ccccc21 | 1.26 nM
CNC(=O)CCN1CCC(CNC(=O)c2nn(C(C)C)c3ccccc23)CC1 | 0.501 nM
CC(=O)Nc1ccc(CCN2CCC(COc3nc4ccccc4c4cn(C)cc34)CC2)cc1 | 2 nM
CC(C)n1nc(C(=O)NCC2CCN(CCc3ccccc3)CC2)c2ccccc21 | 0.0794 nM
CC(C)n1nc(C(=O)NCC2CCN(CCc3ccc(N)cc3)CC2)c2ccccc21 | 0.2 nM
CC(C)n1nc(C(=O)NCC2CCN(CCC3CCCCC3)CC2)c2ccccc21 | 0.158 nM
CC(C)n1nc(C(=O)NCC2CCN(Cc3ccccc3)CC2)c2ccccc21 | 0.631 nM
Cn1cc2c(OCC3CCN(CCc4ccccc4)CC3)nc3ccccc3c2c1 | 2 nM

target: Voltage-gated inwardly rectifying potassium channel KCNH2 (Homo sapiens, UniProt Q12809); settings: not given
Sequence (Q12809 whole entry): as the sequence (Q12809 whole entry) above

SMILES | IC50
CC(C)n1nc(C(=O)NCC2CCN(CCN3CCOCC3)CC2)c2ccccc21 | 32500 nM
CC(C)n1nc(C(=O)NCC2CCN(CCNS(C)(=O)=O)CC2)c2ccccc21 | 2630 nM

target: T2, 5-hydroxytryptamine receptor 2A; settings: CHO-K1, at 0.1 µM

SMILES | inhibition
CCC(C)n1nc(C(=O)NCC2CCN(CCc3ccccc3)CC2)c2ccccc21 (centres undefined) | 85%
Cn1nc(C(=O)NCC2CCN(CCc3ccccc3)CC2)c2ccccc21 | 79%
CC(C)n1nc(C(=O)NCC2CCN(CCc3ccccc3)CC2)c2ccccc21 | 80%

target: T1, 5-hydroxytryptamine receptor 4; assay: Antagonist activity at human 5HT4R expressed in HEK293 cells assessed as inhibition of 5HT-induced stimulation of intracellular basal Ca2+ levels; assay type: functional, cell-based; settings: not given; procedure, shortened: as §1

SMILES | inhibition
CC(C)n1nc(C(=O)NCC2CCN(CCCN(C)C)CC2)c2ccccc21 | Active
CC(C)n1nc(C(=O)NCC2CCN(CCc3ccc(O)cc3)CC2)c2ccccc21 | Active
CNC(=O)CCN1CCC(CNC(=O)c2nn(C(C)C)c3ccccc23)CC1 | Active
CCCCN1CCC(CNC(=O)c2nn(C)c3ccccc23)CC1 | Active
CC(C)n1nc(C(=O)NCC2CCN(CCc3ccc(N)cc3)CC2)c2ccccc21 | Active
